Screens deposited in PubChem BioAssay by Johns Hopkins Ion Channel Center.
MrgX1 antagonist: human MrgX1 receptor antagonism, primary screen; Q96LB2; MRGX1-HEK293 calcium flux, Fluo-4, BAM8-22 antagonism; active compounds read low; B-score at 10 µM; 310,000 compounds, 1.3% hits;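 active means calcium-response B-score plate-corrected more than 3 library SD below zero, starting fluorescence within 5 deviations, no agonist response on first addition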;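 further: peak minus trough fluorescence over baseline after final BAM8-22 challenge near maximal dose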
Target sequence (Q96LB2 whole entry, looked up): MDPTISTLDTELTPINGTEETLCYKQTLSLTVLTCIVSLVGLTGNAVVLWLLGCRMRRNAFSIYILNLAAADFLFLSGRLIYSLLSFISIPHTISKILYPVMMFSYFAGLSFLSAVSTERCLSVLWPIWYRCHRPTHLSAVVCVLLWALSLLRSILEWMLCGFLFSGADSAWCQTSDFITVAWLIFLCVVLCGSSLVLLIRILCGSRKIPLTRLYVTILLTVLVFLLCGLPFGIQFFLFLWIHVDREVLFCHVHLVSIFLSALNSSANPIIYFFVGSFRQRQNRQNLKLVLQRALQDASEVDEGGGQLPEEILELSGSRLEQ
MrgX1 allo act: human MrgX1 positive allosteric modulation, primary screen; Q96LB2; 310,000 compounds, 0.63% hits; AID 588675; MrgX1-HEK293, Fluo-4 calcium flux, FDSS; active compounds read high; B-score at 10 µM;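 active means plate-corrected calcium response at least 3 library SD above typical, normal starting fluorescence, not activating the receptor alone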;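 further: compound read alongside a low EC10 to EC30 dose of BAM8-22 agonist; peak minus trough fluorescence over baseline measured at the second addition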
MrgX1 agonist: agonists of human MrgX1 receptor; Q96LB2; MrgX1-HEK293 cells, Fluo-4 calcium fluorescence, agonist mode; active compounds read high; B-score at 10 µM; 310,000 compounds, 0.44% hits;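 active means calcium response B-score plate-corrected fluorescence ratio at least 3 library SD, with starting fluorescence B-score inside 5 SD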
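Material: HEK293 cells stably expressing human MrgX1 receptor | Quantity: 15,000 cells per well | Times: Cells plated overnight, dye loaded 0.5 h 37 °C, 0.5 h room temperature | Measured by: Kinetic Fluo-4 NW fluorescence of intracellular calcium | Control set: Positive and negative controls per plate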
RGS4 block: inhibitors of human RGS4; HEK293 M3R/RGS4 inducible, Fluo-4 calcium flux; active compounds read high; triggered by carbachol at its EC20; B-score at 10 µM; 310,000 compounds, 0.45% hits;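 active means B-score, a plate-corrected calcium signal, over three deviations above library mean, with baseline fluorescence within five deviations of library mean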;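 further: RGS4 expression induced by doxycycline in cells with stable M3 receptor; B-score is computed from the integrated fluorescence ratio over baseline after carbachol; higher B-score means a larger calcium signal and so more RGS4 inhibition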
Target sequence (P49798 whole entry, looked up): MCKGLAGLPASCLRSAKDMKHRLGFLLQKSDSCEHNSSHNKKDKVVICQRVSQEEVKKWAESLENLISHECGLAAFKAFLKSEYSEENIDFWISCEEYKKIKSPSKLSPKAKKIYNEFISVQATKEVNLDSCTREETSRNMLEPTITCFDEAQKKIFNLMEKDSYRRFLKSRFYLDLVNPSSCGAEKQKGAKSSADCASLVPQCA
RGS4 pot: potentiators or activators of RGS4 | HEK293 M3R/inducible RGS4, carbachol calcium flux Fluo4; active compounds read low | B-score at 10 µM | 310,000 compounds, 0.92% hits | AID 463111;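 active means B-score of the integrated calcium signal more than 4 SD below the library mean, with starting fluorescence not abnormally high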;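 further: negative B-score means reduced calcium response which marks RGS4 activation or potentiation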
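Detection: kinetic calcium fluorescence imaging with Fluo4-AM dye, 2 µM / Material: HEK293 cells with stable M3R and inducible RGS4 / Schedule: recording 10 s baseline at 1 Hz, 100 s post-agonist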
MrgX1 ant reconf: reconfirmed antagonist of human MrgX1 receptor signaling. shares compounds with MrgX1 antagonist. MrgX1-HEK293, BAM8-22 calcium flux, Fluo-4; active compounds read low. remaining BAM8-22 calcium response % of control (active compounds read low), % at 10 µM. 2,300 compounds, 19% hits. AID 602420;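 active means remaining agonist calcium response no higher than 100% minus 3 SD of agonist-only control wells, with starting fluorescence near control levels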;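 further: agonist BAM8-22 given at a near maximal EC90 to ECmax level; peak minus minimum fluorescence divided by baseline after agonist addition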
HEK293 Ca flux: MrgX1 antagonist counter-screen hit in parental HEK293 cells; shares compounds with MrgX1 antagonist; Fluo-4 calcium fluorescence, FDSS; fluorescence ratio F(max-min)/F0 at 10 µM; 4,000 compounds, 2% hits; AID 624111;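 active means duplicate-averaged calcium fluorescence ratio at least three times the standard deviation of buffer wells, a nonspecific response in parental cells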
HEK293 Ca counter: activity in parental HEK293 cells without MrgX1 | shares compounds with MrgX1 antagonist | parental HEK293 calcium flux, Fluo-4 fluorescence ratio; active compounds read high | fluorescence ratio F(max-min)/F0 at 10 µM | 4,000 compounds, 0.4% hits | AID 624114;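 active means calcium fluorescence ratio, averaged over duplicates, at least 3 SD of the buffer-well ratio, meaning a nonspecific response in receptor-free cells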;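 further: untransfected parental HEK293 lacking MrgX1 used as counterscreen for MrgX1 allosteric activators; fluorescence change taken during the second addition on a kinetic imager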
HEK293 Ca cntr2: MrgX1 activator counter-screen hit in parental HEK293 cells; 4,000 compounds, 8.7% hits; Fluo-4 calcium fluorescence (FDSS); active compounds read high; shares compounds with MrgX1 antagonist; fluorescence ratio F(max-min)/F0 at 10 µM;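 active means calcium fluorescence ratio at least three times the spread of buffer wells, meaning a non-specific response in parental cells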
* hit, by the source's call; i = inactive; / = not tested or not shown. Most compounds without a hit are left out; they make up all but 3.5% or so of the library.

SMILES	MrgX1 antagonist	MrgX1 allo act	MrgX1 agonist	RGS4 block	RGS4 pot	MrgX1 ant reconf	HEK293 Ca flux	HEK293 Ca counter	HEK293 Ca cntr2
CN(C(=O)COC(=O)c1nc(Cl)c(Cl)c(Cl)c1Cl)C1CCS(=O)(=O)C1 (stereo unspecified)	/	/	/	i	i	/	/	/	/
CCOC(=O)c1cc2c(ccn2C)n1Cc1ccc(Cl)cc1	i	i	i	i	i	/	/	/	/
O=C(NCCc1ccccc1)c1cnn2c(C(F)F)cc(C3CC3)nc12	i	i	i	i	i	/	/	/	/
COc1ccc(NS(=O)(=O)c2cc(-c3cnc(C4CC4)o3)ccc2C)cc1	i	i	i	i	i	/	/	/	/
Cn1cnnc1SCC(=O)NCc1cccc(C(F)(F)F)c1	-6.5*	i	i	i	i	i	i	i	i
Cc1ccc(C(=O)NCCS(=O)(=O)N2CCN(c3ccccc3F)CC2)cc1[N+](=O)[O-]	i	i	i	i	i	/	/	/	/
O=C(NCCc1ccccc1)c1ccc(-c2ccccc2Cl)o1	-4.6*	i	i	i	i	i	i	i	i
CCOC(=O)c1[nH]c2ccc(F)cc2c1NC(=O)CCN1CCOCC1	i	i	i	i	i	/	/	/	/
O=C(c1ccc(C(F)(F)F)cc1)N1CCN(S(=O)(=O)c2ccc3c(c2)OCCCO3)CC1	i	i	i	i	i	/	/	/	/
Cc1ccc(-c2cccc(CN3CCN(C4CCN(C(C)C)CC4)C(CCO)C3)c2)o1 (stereo unspecified)	i	i	i	i	i	/	/	/	/
Cc1ccc(S(=O)(=O)/N=C2\C=C(Nc3cccc(C(=O)O)c3)C(=O)c3ccccc32)cc1	i	i	i	i	i	/	/	/	/
COc1cc(F)ccc1S(=O)(=O)N1CCN(Cc2ccccc2)CC1	i	i	i	i	i	/	/	/	/
CC(Oc1ccc(Cl)cc1)C(=O)Nc1ccc(S(=O)(=O)Nc2nccs2)cc1 (stereo unspecified)	-5.6*	i	i	i	i	i	i	i	51*
CC(C)(C)c1ccc(Cn2nnc3c(=O)[nH]c(C4CCCN(C(=O)Cc5cccs5)C4)nc32)cc1 (stereo unspecified)	i	i	i	i	i	/	/	/	/
CC(=O)c1ccccc1C(=O)N(C)C1CCCN(Cc2ccccc2F)C1 (stereo unspecified)	-4.8*	i	i	i	i	i	i	i	45*
CCOC(=O)C1CCN(C(=O)CCCN2C(=O)c3ccccc3C2=O)CC1	-10*	i	i	i	i	i	i	i	i
COc1ccc(-c2csc(NC(=O)Cc3ccccc3F)n2)cc1OC	-6.1*	i	i	i	i	78%*	i	i	i
COc1ccc2oc(C(=O)OCC(=O)NCc3ccco3)c(C)c2c1	-6.4*	i	i	i	i	i	i	i	i
COc1ccc(OCC(=O)N/N=C2\CCc3ccccc32)cc1	i	i	i	i	i	/	/	/	/
O=C(CSc1nnc(NC2CCCCC2)s1)Nc1ccc2c(c1)C(=O)c1ccccc1C2=O	i	i	i	i	i	/	/	/	/
CC(=O)Nc1ccc2c(c1)N(C(C)=O)c1ccccc1CC2	-4.7*	i	i	i	i	82%*	i	i	i
Cc1ccc(C)c(NC(=O)CN(C)C(=O)c2cccc(S(=O)(=O)N(C)C)c2)c1	-4.9*	i	i	i	i	84%*	i	i	i
COc1cc2cc(CN(CCO)S(=O)(=O)c3ccccc3Cl)c(=O)[nH]c2cc1OC	-7.7*	i	i	i	i	i	i	i	i
Cc1cccc(N(C)S(=O)(=O)c2cc3c(cc2C)n(C)c(=O)c(=O)n3C)c1	-4.7*	i	i	i	i	i	i	i	i
COc1ccc(NC(=O)CN(C)C(=O)CSc2ccc3c(c2)OCCO3)cc1	-5.2*	i	i	i	i	i	i	i	i
SMILES	MrgX1 antagonist	MrgX1 allo act	MrgX1 agonist	RGS4 block	RGS4 pot	MrgX1 ant reconf	HEK293 Ca flux	HEK293 Ca counter	HEK293 Ca cntr2
O=C(Nc1ccc(S(=O)(=O)Nc2nccs2)cc1)c1cc(-c2ccccc2)nc2ccccc12	i	i	i	i	i	/	/	/	/
CC1(C)Cc2c(C#N)c(N)n(-c3ccccc3)c(=O)c2CO1	-13*	i	i	i	i	i	i	i	i
CSc1n[nH]c2nc3c(c(=O)n12)C1(CCCC1)Cc1ccccc1-3	-5.4*	i	i	i	i	i	i	i	i
COc1ccc(NC(=O)CNS(=O)(=O)c2cccc3nonc23)c(OC)c1	-5.7*	i	i	i	i	i	i	i	i
Cc1cccc(-c2cc3nc(-c4ccccc4)cc(=O)n3[nH]2)c1	i	i	i	i	i	/	/	/	/
COC(=O)C(NC(=O)c1ccccc1)c1ccccc1 (stereo unspecified)	-9.4*	i	i	i	i	i	i	i	i
CS(=O)(=O)N1CCCC(C(=O)NCc2ccco2)C1 (stereo unspecified)	-5.1*	i	i	i	i	i	i	i	i
Cc1onc(-c2c(Cl)cccc2Cl)c1C(=O)N1C=CC(C(F)(F)F)=NCC1	-9.2*	i	i	i	i	i	i	i	i
OCCOCCn1c(C(CO)Nc2nc(-c3ccccc3Br)cs2)nc2ccccc21 (stereo unspecified)	i	i	i	i	i	/	/	/	/
COc1ccc2[nH]c3c(c2c1)CCN1C(=O)N([C@@H](C)C(=O)NCc2ccccc2)C(=O)[C@]31C	-8.6*	i	i	i	i	i	i	i	i
O=C(CCNC(=O)c1ccc(Cl)cc1)NCc1cccc(C(F)(F)F)c1	-10*	i	i	i	i	i	i	i	i
COc1ccc(CC(=O)NCC(=O)Nc2ccccc2Br)cc1	-6*	i	i	i	i	i	i	i	i
O=C(Nc1nnc(-c2ccccn2)o1)c1cccc(Cl)c1	i	i	i	i	i	/	/	/	/
